Measured values published in ChEMBL document CHEMBL1275303, “Synthesis and antimicrobial activity of 2-substituted [4-(1,3,4-oxadiazol-2-yl methyl)] phthalazin-1(2H)-one derivatives” (2010).

How the values were obtained:
Aspergillus flavus [1] = experiment: Antimicrobial activity against Aspergillus flavus at 100 ug/mL after 72 hrs by well plate method; type: functional; settings: read-out: IZ
Nannizzia gypsea [2] = experiment: Antimicrobial activity against Microsporum gypseum at 50 ug/mL after 72 hrs by well plate method; type: functional; settings: read-out: IZ
Summary of the method: (§1)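 Antifungal well-plate assay on Sabouraud dextrose agar using a 72 h old broth culture of the fungal strain. Wells were filled with compound dissolved in DMSO (100 or 50), and the zone of inhibition around each well was measured. […] served as reference.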

Nannizzia gypsea [3] = experiment: Antimicrobial activity against Microsporum gypseum at 100 ug/mL after 72 hrs by well plate method; type: functional; settings: read-out: IZ; summary of the method: as §1
Candida albicans [4] = experiment: Antimicrobial activity against Candida albicans at 50 ug/mL after 72 hrs by well plate method; type: functional; settings: read-out: IZ; summary of the method: as §1
Salmonella typhi [5] = experiment: Antimicrobial activity against Salmonella typhi at 50 ug/mL after 24 hrs by well plate method; type: functional, Salmonella enterica subsp. enterica serovar Typhi; settings: Salmonella enterica, read-out: IZ
Summary of the method: (§2)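 Agar well diffusion in nutrient agar: about 1 cm³ of a 24 h broth culture placed in a sterile dish, molten agar at 45 °C poured over it and allowed to set. 6 mm holes cut with a sterile cork borer and filled with compound solution in DMSO. Incubated 24 h at 37 °C; inhibition zone diameter read in mm. Run in duplicate, standard deviation calculated.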

[6] = tested on: Chrysosporium keratinophilum; experiment: Antimicrobial activity against Chrysosporium keratinophilum at 50 ug/mL after 72 hrs by well plate method; type: functional; settings: read-out: IZ; summary of the method: as §1
Bacillus subtilis [7] = experiment: Antimicrobial activity against Bacillus subtilis at 100 ug/mL after 24 hrs by well plate method; type: functional; settings: read-out: IZ
Summary of the method: (§3)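 Agar well diffusion in nutrient agar. About 1 cm³ of a 24 h broth culture was placed in sterile dishes, and molten agar at 45 °C was poured over it and set. 6 mm wells were bored and filled with compound in DMSO (100 or 50). Plates were incubated 24 h at 37 °C, and the inhibition zone was read in mm. Duplicate runs, with standard deviation; amoxicillin as reference.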

Bacillus subtilis [8] = experiment: Antimicrobial activity against Bacillus subtilis at 50 ug/mL after 24 hrs by well plate method; type: functional; settings: read-out: IZ; summary of the method: as §3
Staphylococcus aureus [9] = experiment: Antimicrobial activity against Staphylococcus aureus at 50 ug/mL after 24 hrs by well plate method; type: functional; settings: read-out: IZ; summary of the method: as §3
Salmonella typhi [10] = experiment: Antimicrobial activity against Salmonella typhi at 100 ug/mL after 24 hrs by well plate method; type: functional, Salmonella enterica subsp. enterica serovar Typhi; settings: Salmonella enterica, read-out: IZ; summary of the method: as §2
Aspergillus flavus [11] = experiment: Antimicrobial activity against Aspergillus flavus at 50 ug/mL after 72 hrs by well plate method; type: functional; settings: read-out: IZ
Escherichia coli [12] = experiment: Antimicrobial activity against Escherichia coli at 100 ug/mL after 24 hrs by well plate method; type: functional; settings: read-out: IZ; summary of the method: as §3
[13] = tested on: Chrysosporium keratinophilum; experiment: Antimicrobial activity against Chrysosporium keratinophilum at 100 ug/mL after 72 hrs by well plate method; type: functional; settings: read-out: IZ; summary of the method: as §1
Staphylococcus aureus [14] = experiment: Antimicrobial activity against Staphylococcus aureus at 100 ug/mL after 24 hrs by well plate method; type: functional; settings: read-out: IZ; summary of the method: as §3
Candida albicans [15] = experiment: Antimicrobial activity against Candida albicans at 100 ug/mL after 72 hrs by well plate method; type: functional; settings: read-out: IZ; summary of the method: as §1
Escherichia coli [16] = experiment: Antimicrobial activity against Escherichia coli at 50 ug/mL after 24 hrs by well plate method; type: functional; settings: read-out: IZ; summary of the method: as §3

SMILES	zone of inhibition at 100 µg/mL (Aspergillus flavus [1]) [mm]	zone of inhibition at 50 µg/mL (Nannizzia gypsea [2]) [mm]	zone of inhibition at 100 µg/mL (Nannizzia gypsea [3]) [mm]	zone of inhibition at 50 µg/mL (Candida albicans [4]) [mm]	zone of inhibition at 50 µg/mL (Salmonella typhi [5]) [mm]	zone of inhibition at 50 µg/mL [6] [mm]	zone of inhibition at 100 µg/mL (Bacillus subtilis [7]) [mm]	zone of inhibition at 50 µg/mL (Bacillus subtilis [8]) [mm]	zone of inhibition at 50 µg/mL (Staphylococcus aureus [9]) [mm]	zone of inhibition at 100 µg/mL (Salmonella typhi [10]) [mm]	zone of inhibition at 50 µg/mL (Aspergillus flavus [11]) [mm]	zone of inhibition at 100 µg/mL (Escherichia coli [12]) [mm]	zone of inhibition at 100 µg/mL [13] [mm]	zone of inhibition at 100 µg/mL (Staphylococcus aureus [14]) [mm]	zone of inhibition at 100 µg/mL (Candida albicans [15]) [mm]	zone of inhibition at 50 µg/mL (Escherichia coli [16]) [mm]
Cc1ccccc1-c1nnc(Cc2nn(CCN3CCOCC3)c(=O)c3ccccc23)o1	3	1	2	0	2.5	0	4.5	2.5	1.5	5	1.5	5.5	2.5	3.5	1.5	2.5
O=c1c2ccccc2c(Cc2nnc(C(F)(F)F)o2)nn1CCN1CCOCC1	5.5	2	4	0.5	0	2	5	2	0	2.5	2.5	3.5	4.5	0	3.5	0
O=c1c2ccccc2c(Cc2nnc(-c3ccsc3)o2)nn1Cc1cnc(Cl)s1	8.5	6.5	9.5	4.5	7	5.5	8	4	7	12	3.5	16	11.5	10	8.5	10
O=c1c2ccccc2c(Cc2nnc(C(F)(F)F)o2)nn1Cc1ccc(Cl)nc1	2.5	3	5	1.5	4	1	2	0	3.5	7	0	8	4.5	6	4.5	6
O=c1c2ccccc2c(Cc2nnc(-c3ccc(Cl)nc3)o2)nn1Cc1ccc(Cl)nc1	6.5	4	7	8.5	2.5	4.5	8	5.5	7.5	6.5	3.5	12.5	6.5	10.5	11.5	7.5
O=c1c2ccccc2c(Cc2nnc(-c3ccc(F)cc3)o2)nn1Cc1ccc(Cl)nc1	4	4	6.5	2.5	3	0	5	3	4	7.5	2	10	1.5	6	4.5	8
